# Source: ChEMBL document CHEMBL3632499, “Synthesis and Antiproliferative Activity Evaluation of the Disulfide-Containing Cyclic Peptide Thiochondrilline C and Derivatives” (J Nat Prod, 2015)
# Tests used:
# MDA-MB-435 = assay: Antiproliferative activity against human MDA-MB-435 cells; assay type: functional
# Outline: (§1)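 Profiled in the National Cancer Institute 60 cancer cell line screen. Reported GI50 is the concentration giving 50% growth inhibition, TGI the concentration giving total growth inhibition, and LC50 the concentration giving 50% net cell killing. Values are averages ± SEM from two independent determinations.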
# NCI-H226 = assay: Antiproliferative activity against human NCI-H226 cells; assay type: functional; outline: as §1
# NCI-H460 = assay: Antiproliferative activity against human NCI-H460 cells; assay type: functional; outline: as §1
# OVCAR-5 = assay: Antiproliferative activity against human OVCAR5 cells; assay type: functional; outline: as §1
# PC-3 = assay: Antiproliferative activity against human PC3 cells; assay type: functional; outline: as §1
# NCI-H322M = assay: Antiproliferative activity against human NCI-H322M cells; assay type: functional; outline: as §1
# [1] = Aqueous solubility of the compound; assay type: physicochemical; details: buffer
# [2] = Antiproliferative activity against human SF539 cells; assay type: functional; outline: as §1
# KM12 = assay: Antiproliferative activity against human KM12 cells; assay type: functional; outline: as §1
# HCT-15 = assay: Antiproliferative activity against human HCT15 cells; assay type: functional; outline: as §1
# [3] = Antiproliferative activity against human SF295 cells; assay type: functional; outline: as §1
# K562 = assay: Antiproliferative activity against human K562 cells; assay type: functional; outline: as §1
# Malme-3M = assay: Antiproliferative activity against human MALME-3M cells; assay type: functional; outline: as §1
# DU-145 = assay: Antiproliferative activity against human DU145 cells; assay type: functional; outline: as §1
# HCT-116 = assay: Antiproliferative activity against human HCT116 cells; assay type: functional; outline: as §1
# UACC-62 = assay: Antiproliferative activity against human UACC62 cells; assay type: functional
# Outline: (§2)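 Run in the National Cancer Institute 60 cancer cell line panel. Read-outs: GI50, the concentration causing 50% growth inhibition; TGI, the concentration causing total growth inhibition; LC50, the concentration causing 50% net cell killing. Values are averages ± SEM from two independent determinations.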
# UACC-257 = assay: Antiproliferative activity against human UACC257 cells; assay type: functional; outline: as §2
# HOP-62 = assay: Antiproliferative activity against human HOP62 cells; assay type: functional; outline: as §1
# [4] = Antiproliferative activity against human HCC2998 cells; assay type: functional; outline: as §1
# SK-MEL-5 = assay: Antiproliferative activity against human SK-MEL-5 cells; assay type: functional; outline: as §1
# A549 = assay: Antiproliferative activity against human A549/ATCC cells; assay type: functional; outline: as §1
# [5] = Antiproliferative activity against human BT549 cells; assay type: functional; outline: as §1
# U-251 = assay: Antiproliferative activity against human U251 cells; assay type: functional; outline: as §2
# SK-MEL-28 = assay: Antiproliferative activity against human SK-MEL-28 cells; assay type: functional; outline: as §1
# [6] = read-out: LC50 (the source's name)
structure (smiles),measurement,setting,value
C[C@H](NC(=O)[C@@H]1CSSC[C@@H](NC(=O)c2nc3ccccc3cc2O)C(=O)NCC(=O)N1C)c1ccccc1,GI50,MDA-MB-435,0.8 µM
same,TGI,MDA-MB-435,6.6 µM
same,CC50,MDA-MB-435; [6],22 µM
same,GI50,NCI-H226,8.9 µM
same,TGI,NCI-H226,17.4 µM
same,CC50,NCI-H226; [6],34.2 µM
same,GI50,NCI-H460,1.3 µM
same,TGI,NCI-H460,8 µM
same,CC50,NCI-H460; [6],30.5 µM
same,GI50,OVCAR-5,5.2 µM
same,TGI,OVCAR-5,12.6 µM
same,CC50,OVCAR-5; [6],29.6 µM
same,GI50,PC-3,6.1 µM
same,TGI,PC-3,13.5 µM
same,CC50,PC-3; [6],30.3 µM
same,GI50,NCI-H322M,7.1 µM
same,TGI,NCI-H322M,20.1 µM
same,CC50,NCI-H322M; [6],> 50 µM
same,solubility,[1],4.5 µg/mL
same,GI50,[2]; SF-539,2 µM
same,TGI,[2]; SF-539,9.4 µM
same,CC50,"[2]; SF-539, read-out: LC50 (the source's name)",27.3 µM
same,GI50,KM12,0.6 µM
same,TGI,KM12,8.6 µM
same,CC50,KM12; [6],28.3 µM
same,GI50,HCT-15,2.6 µM
same,TGI,HCT-15,9.7 µM
same,CC50,HCT-15; [6],25.9 µM
same,GI50,[3]; SF-295,7.4 µM
same,TGI,[3]; SF-295,16.3 µM
same,CC50,"[3]; SF-295, read-out: LC50 (the source's name)",35.8 µM
same,GI50,K562,0.7 µM
same,TGI,K562,3.1 µM
same,CC50,K562; [6],> 50 µM
same,GI50,Malme-3M,6.1 µM
same,TGI,Malme-3M,14 µM
same,CC50,Malme-3M; [6],32.3 µM
same,GI50,DU-145,5.8 µM
same,TGI,DU-145,12.7 µM
same,CC50,DU-145; [6],27.7 µM
same,GI50,HCT-116,1.8 µM
same,TGI,HCT-116,6 µM
same,CC50,HCT-116; [6],18.3 µM
same,GI50,UACC-62,5.7 µM
same,TGI,UACC-62,13.3 µM
same,CC50,UACC-62; [6],30.2 µM
same,GI50,UACC-257,8.3 µM
same,TGI,UACC-257,27.8 µM
same,CC50,UACC-257; [6],> 50 µM
same,GI50,HOP-62,12.2 µM
same,TGI,HOP-62,21 µM
same,CC50,HOP-62; [6],36.8 µM
same,GI50,[4]; HCC 2998,7.9 µM
same,TGI,[4]; HCC 2998,17.9 µM
same,CC50,"[4]; HCC 2998, read-out: LC50 (the source's name)",> 50 µM
same,GI50,SK-MEL-5,0.6 µM
same,TGI,SK-MEL-5,3.8 µM
same,CC50,SK-MEL-5; [6],15.6 µM
same,GI50,A549,7.1 µM
same,TGI,A549,15.7 µM
same,CC50,A549; [6],35.3 µM
same,GI50,[5]; BT-549,6.9 µM
same,TGI,[5]; BT-549,16.1 µM
same,CC50,"[5]; BT-549, read-out: LC50 (the source's name)",37.6 µM
same,GI50,U-251,2.5 µM
same,TGI,U-251,7.7 µM
same,CC50,U-251; [6],20.4 µM
same,GI50,SK-MEL-28,0.9 µM
same,TGI,SK-MEL-28,9.9 µM
same,CC50,SK-MEL-28; [6],31.8 µM
